OX1R antag-1: human HCRTR1 antagonism | CHO/OX1R cells, Fluo-8 calcium fluorescence, orexin A | inhibition, % at 5 µM | hit rate 0.43% among 330,000;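 active = inhibition above its plate's threshold, mean inhibition of all tested compounds on the plate plus 3 SD, cut at about 37% in these data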;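 also: 0% = orexin A challenge wells and 100% = SB-334867-A antagonist wells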
Target sequence (O43613 whole entry, looked up): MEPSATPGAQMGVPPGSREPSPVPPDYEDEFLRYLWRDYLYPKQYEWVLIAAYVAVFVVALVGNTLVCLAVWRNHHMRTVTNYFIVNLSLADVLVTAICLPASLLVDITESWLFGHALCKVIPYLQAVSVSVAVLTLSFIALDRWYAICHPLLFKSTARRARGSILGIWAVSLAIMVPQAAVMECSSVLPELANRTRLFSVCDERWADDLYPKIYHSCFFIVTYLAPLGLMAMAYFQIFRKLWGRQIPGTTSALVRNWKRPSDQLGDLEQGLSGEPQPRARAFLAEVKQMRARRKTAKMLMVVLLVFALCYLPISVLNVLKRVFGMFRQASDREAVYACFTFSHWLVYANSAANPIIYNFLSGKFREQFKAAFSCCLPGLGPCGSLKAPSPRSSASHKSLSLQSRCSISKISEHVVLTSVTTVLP
OX1R antag-2: blocks the human orexin 1 receptor. O43613. inhibition, % at 6.6 µM. OX1R-expressing cells, FRET antagonist read-out. hit rate 1.8% among 330,000; in the data active = inhibition mostly above about 38%, no sharp cut-off; inactive = mostly below about 40%;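 also: 0% = agonist challenge alone and 100% = reference antagonist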
GPR7 antag: antagonists of human GPR7 (neuropeptides B/W receptor 1) | P48145 | GPR7-expressing cells, fluorescence antagonist assay | inhibition, % at 4.4 µM | hit rate 1.1% among 290,000; in the data active = inhibition above about 16%, passing the limit was not always enough;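 also: cells stimulated with the agonist NPW; 0% = agonist with vehicle and 100% = vehicle without agonist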
MPTP inh: inhibitors of mitochondrial permeability transition pore; isolated mouse mitochondria, Ca2+ swelling absorbance, 30 min; inhibition, % at 10 µM; hit rate 1.4% among 360,000;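 active = inhibition of 50% or more, scaled per plate between neutral and stimulator controls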;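 also: 0% = DMSO wells given calcium and 100% = 1 mM EGTA wells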
CHO parental Ca: signal in parental CHO cells, OX1R antagonist counter-screen. parental CHO-K1, ATP-induced calcium, Fluo-8 fluorescence. inhibition, % at 5.6 µM. hit rate 0.63% among 330,000. AID 463079;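 active = inhibition above that plate's mean sample inhibition plus 3 SD, cut at about 26% in these data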;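 also: 0% = ATP-challenged DMSO wells and 100% = DMSO wells without ATP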
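material = parental CHO cells | also added = ATP as calcium-mobilizing challenge | dosing = single point at 5.6 µM | detection = intracellular calcium via Fluo-8 no-wash fluorescent dye | read-out = % inhibition | benchmarks = low control ATP plus DMSO, high control DMSO only | repeats = one well per compound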
OX1R HTRF confirm: OX1R (human) antagonism, HTRF confirmed | shares compounds with OX1R antag-2 | inhibition, % at 6.6 µM | hit rate 49% among 1,800 | OX1R-expressing cells, HTRF antagonist assay | AID 492964; in the data active = inhibition above about 55%;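 also: CHO cells expressing OX1R stimulated with orexin A at about EC80; 0% = agonist challenge alone and 100% = reference antagonist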
CHO-K1 HTRF cnt: signal in parental CHO-K1 cells, OX1R antagonist counter-screen. inhibition, % at 6.6 µM. hit rate 48% among 1,800. HTRF counterscreen. shares compounds with OX1R antag-2; in the data active = inhibition above about 17%;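 also: 0% = agonist challenge with vehicle and 100% = vehicle alone without agonist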
Active calls of the source: *. Only some compounds are listed: those with a hit (about 3.8% of all), similar ones and a draw of the others.

How did CN(C(=O)Cn1cnc2ccccc2c1=O)C1CCS(=O)(=O)C1 (configuration not stated) do in these assays?
OX1R antag-1: 2; OX1R antag-2: 16; MPTP inh: 0; CHO parental Ca: 9

How did O=[N+]([O-])c1cccc(-c2nc(-c3ccccc3)no2)c1 do in these assays?
OX1R antag-1: -17; OX1R antag-2: 12; GPR7 antag: -8; MPTP inh: 2; CHO parental Ca: 0

How did O=C(O)Cc1ccc(NC(=O)COc2ccc3ccccc3c2)cc1 do in these assays?
OX1R antag-1: 5; OX1R antag-2: -1; GPR7 antag: -10; MPTP inh: -1; CHO parental Ca: -6

Results for O=C(O)CN1C(=O)/C(=C\c2cn(CC(=O)N3CCOCC3)c3ccccc23)SC1=S ?
OX1R antag-1: 7; OX1R antag-2: 100*; GPR7 antag: -6; MPTP inh: 0; CHO parental Ca: 4; OX1R HTRF confirm: 43; CHO-K1 HTRF cnt: 49*

Results for COc1ccc(N2CCN(CCNS(=O)(=O)c3cccc4nsnc34)CC2)cc1 ?
GPR7 antag: -5; MPTP inh: -1

What do the screens show for `COc1ccccc1-c1nnc2sc(COc3ccccc3)nn12`?
OX1R antag-1: -11; OX1R antag-2: 8; GPR7 antag: 14; MPTP inh: -1; CHO parental Ca: -5

Results for CC1(C)CC(=O)C(CO)=C(c2cccc3ccccc23)C1=O ?
OX1R antag-1: -4; OX1R antag-2: 5; MPTP inh: 1; CHO parental Ca: -11

Results for CCOc1ccc(OCCC(=O)OCC(=O)NNC(=O)c2ccccc2)cc1 ?
OX1R antag-1: -3; OX1R antag-2: 18; MPTP inh: -1; CHO parental Ca: -7

How did c1cncc(-c2nc(NCC3COc4ccccc4O3)c3ccccc3n2)c1 (configuration not stated) do in these assays?
OX1R antag-1: 21; OX1R antag-2: 95*; GPR7 antag: 0; MPTP inh: 0; CHO parental Ca: -24; OX1R HTRF confirm: 56*; CHO-K1 HTRF cnt: 13

What do the screens show for `COc1ccc(N2CCN(CCNC(=O)CCS(=O)(=O)c3cccc4nsnc34)CC2)cc1`?
OX1R antag-1: -17; OX1R antag-2: 85*; GPR7 antag: 3; CHO parental Ca: -6; OX1R HTRF confirm: 43; CHO-K1 HTRF cnt: 76*

What do the screens show for `Cc1cc(CSc2ccccc2C(=O)O)on1`?
OX1R antag-1: -12; OX1R antag-2: 22; GPR7 antag: -8; MPTP inh: -1; CHO parental Ca: 5

What do the screens show for `COc1ccc(Br)c(C(=O)N2CCN(S(=O)(=O)c3cccs3)CC2)c1`?
OX1R antag-1: -17; OX1R antag-2: 136*; GPR7 antag: -9; MPTP inh: 0; CHO parental Ca: -6; OX1R HTRF confirm: 18; CHO-K1 HTRF cnt: 4

Results for O=C(N/N=C/c1ccc(Br)o1)c1cc([N+](=O)[O-])cc([N+](=O)[O-])c1 ?
OX1R antag-1: -7; OX1R antag-2: 81*; GPR7 antag: -6; MPTP inh: 0; CHO parental Ca: -17; OX1R HTRF confirm: 37; CHO-K1 HTRF cnt: 56*

Results for CCCCc1c(-c2ccccc2Br)ncn1CCc1ccccc1OC ?
MPTP inh: 27

What do the screens show for `N#C/C(=C(/O)CN1CCOCC1)c1nc(-c2ccccc2)cs1`?
OX1R antag-1: 0; OX1R antag-2: 12; GPR7 antag: 0; MPTP inh: 2; CHO parental Ca: -9

What do the screens show for `O=C(O)c1ccc(NC2=C(n3nnc4ccccc43)C(=O)c3ccccc3C2=O)cc1`?
OX1R antag-1: -13; OX1R antag-2: 174*; GPR7 antag: -16; MPTP inh: 1; CHO parental Ca: 6; OX1R HTRF confirm: 53; CHO-K1 HTRF cnt: 56*

Results for CN(Cc1ccccc1)C(=O)c1cccnc1 ?
OX1R antag-1: -1; OX1R antag-2: 5; GPR7 antag: -13; MPTP inh: 2; CHO parental Ca: -6

How did Cc1ccc2nc3c(cc(C(=O)NCC4CCCO4)c(=N)n3CCCOC(C)C)c(=O)n2c1 (configuration not stated) do in these assays?
OX1R antag-1: -15; OX1R antag-2: 82*; GPR7 antag: -6; MPTP inh: 0; CHO parental Ca: -7; OX1R HTRF confirm: 51; CHO-K1 HTRF cnt: 85*

What do the screens show for `Cc1ccn2cc(-c3cccc(NC(=O)c4ccccc4)c3)nc2c1`?
OX1R antag-1: -24; OX1R antag-2: 78*; GPR7 antag: 11; MPTP inh: -2; CHO parental Ca: -24; OX1R HTRF confirm: 62*; CHO-K1 HTRF cnt: 4

Results for O=C(CCc1ccccc1)NNC(=S)NC(=O)c1ccccc1 ?
OX1R antag-1: -2; OX1R antag-2: -3; GPR7 antag: -3; MPTP inh: 6; CHO parental Ca: -2

Results for O=[N+]([O-])c1ccc(S(=O)(=O)N(CCCN2CCOCC2)Cc2cccs2)cc1 ?
OX1R antag-1: -24; OX1R antag-2: 86*; GPR7 antag: 5; MPTP inh: 0; CHO parental Ca: -23; OX1R HTRF confirm: 32; CHO-K1 HTRF cnt: 43*

How did O=C(CN1C(=O)S/C(=C/c2cccnc2)C1=O)N1CCOCC1 do in these assays?
OX1R antag-1: -10; OX1R antag-2: 112*; GPR7 antag: -7; MPTP inh: -3; CHO parental Ca: -5; OX1R HTRF confirm: 49; CHO-K1 HTRF cnt: 72*

How did Cc1cc(=O)n(C)c(=O)n1CCCCOc1ccc([N+](=O)[O-])cc1 do in these assays?
OX1R antag-1: 8; OX1R antag-2: 104*; GPR7 antag: 13; MPTP inh: 0; CHO parental Ca: 0; OX1R HTRF confirm: 25; CHO-K1 HTRF cnt: 16

What do the screens show for `Cc1nc(NC(=O)c2ccccc2)sc1-c1csc(N)n1`?
OX1R antag-1: 30; OX1R antag-2: 96*; GPR7 antag: 1; MPTP inh: 0; CHO parental Ca: -17; OX1R HTRF confirm: 92*; CHO-K1 HTRF cnt: 15

What do the screens show for `C/C(=N/NC(=O)CNC(=O)c1cccnc1)c1ccc([N+](=O)[O-])cc1`?
OX1R antag-1: -11; OX1R antag-2: 90*; GPR7 antag: -7; MPTP inh: -2; CHO parental Ca: 7; OX1R HTRF confirm: 52; CHO-K1 HTRF cnt: 44*

What do the screens show for `Cc1noc(C)c1CSc1nc2ccccc2[nH]1`?
OX1R antag-1: -16; OX1R antag-2: 11; GPR7 antag: -1; MPTP inh: 1; CHO parental Ca: -9

Compound activity as filed in PubChem BioAssay.
